Test results reported in article PMC10092581 (Chemistry (Weinheim an Der Bergstrasse, Germany), 2022).
Where two headings read alike, the source gives them in different places.

Tests used:
A375 melanoma cells = assay: MTT cytotoxicity, 72 h; format: cell-based, human; details: read-out: IC50 (μM)±SD A375, MTT test
Outline: (§1)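 The 2008 and H157 cells were kept in RPMI-1640, and A375 cells in DMEM, each with 10% FCS, antibiotics and 2 mM glutamine, at 37 °C, 5% CO2. Cells (3–8×10^3/well) were exposed 72 h in triplicate, with DMSO at 0.5% final. MTT was added for 5 h, followed by SDS/0.01 M HCl overnight, then A570 relative to untreated wells. IC50 came from a 4-PL fit, means of ≥4 independent experiments.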

[1] = tested on: MCF‐7 breast cancer cells; assay: MTT cytotoxicity, 72 h; format: cell-based, human; details: read-out: IC50 (μM)±SD MCF‐7, MTT test
[2] = tested on: 2008 ovarian cancer cells; assay: MTT cytotoxicity, 72 h; format: cell-based, human; details: read-out: IC50 (μM)±SD 2008, MTT test
Outline: as §1

[3] = tested on: PSN‐1 pancreatic cancer cells; assay: MTT cytotoxicity, 72 h; format: cell-based, human; details: read-out: IC50 (μM)±SD PSN‐1, MTT test
H157 cells [4] = assay: Apoptosis induction; format: cell-based, human; details: 48 h, IC50 doses
[5] = tested on: A431 cervical carcinoma cells; assay: MTT cytotoxicity, 72 h; format: cell-based, human; details: read-out: IC50 (μM)±SD A431, MTT test
[6] = tested on: HCT‐15 colon cancer cells; assay: MTT cytotoxicity, 72 h; format: cell-based, human; details: read-out: IC50 (μM)±SD HCT‐15, MTT test
H157 cells [7] = assay: Transmission electron microscopy; format: cell-based, human; details: 24 h, IC50 concentrations
Outline: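 About 10^6 H157 cells were treated 24 h after seeding and incubated a further 24 h; untreated and auranofin-treated cells served as references. Cells were fixed in 1.5% glutaraldehyde in 0.2 M sodium cacodylate pH 7.4, post-fixed in 1% OsO4 and embedded in epoxy. Sections were 1 μm (toluidine blue) or 90 nm (uranyl acetate/lead citrate), imaged at 75 kV.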

[8] = tested on: H157 lung carcinoma cells; assay: MTT cytotoxicity, 72 h; format: cell-based, human; details: read-out: IC50 (μM)±SD H157, MTT test
Outline: as §1

[9] = tested on: LoVo‐OXP colon cancer cells; details: as previously reported; cited from earlier work
[10] = tested on: LoVo‐OXP colon cancer cells; assay: MTT cross-resistance, oxaliplatin-resistant cells; format: cell-based, human
Outline: (§2)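 LoVo, LoVo MDR and LoVo-OXP cells were grown in F-12 HAM'S with 10% FCS, antibiotics and 2 mM glutamine at 37 °C, 5% CO2. LoVo-OXP had been selected over 17 months in increasing oxaliplatin. Cells (3–8×10^3/well) were exposed 72 h in triplicate, with DMSO at 0.5% final. MTT was added for 5 h, followed by SDS/0.01 M HCl overnight, then A570. IC50 came from a 4-PL fit over ≥4 experiments; RF = IC50 resistant/IC50 LoVo.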

LoVo colon cancer cells = assay: MTT cross-resistance, sensitive colon cells; format: cell-based, human; details: read-out: IC50 (μM)±SD LoVo, 72 h
Outline: as §2

[11] = tested on: A2780 ADR ovarian cancer cells; assay: MTT cross-resistance, multi-drug resistant ovarian cells; format: cell-based, human
Outline: (§3)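 A2780 and A2780 ADR cells were grown in RPMI-1640 with 10% FCS, antibiotics and 2 mM glutamine at 37 °C, 5% CO2. Cells (3–8×10^3/well) were given compound after 24 h and exposed 72 h in triplicate, with DMSO at 0.5% final. MTT was added for 5 h, followed by SDS/0.01 M HCl overnight, then A570 as % of untreated control. IC50 came from a 4-PL fit over ≥4 experiments; RF = IC50 A2780 ADR/IC50 A2780.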

[12] = tested on: LoVo MDR colon cancer cells; assay: MTT cross-resistance, multi-drug resistant cells; format: cell-based, human
Outline: as §2

[13] = tested on: A2780 ovarian adenocarcinoma cells; assay: MTT cross-resistance, sensitive ovarian cells; format: cell-based; details: Homo sapiens, A2780, 72 h, read-out: IC50 (μM)±SD A2780
Outline: as §3

[14] = tested on: H157 lung cancer cell spheroids; assay: 3D spheroid cytotoxicity, acid phosphatase; format: cell-based, human; details: read-out: IC50 (μM)±SD H157 spheroids; 3D spheroids, 72 h, APH assay
Outline: (§4)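 H157 or A2780 cells were seeded at 2.5×10^3 cells/well in round-bottom non-treated plates. The medium was phenol red-free RPMI-1640 with 10% FCS plus 20% methyl cellulose stock solution. Spheroids were exposed 72 h to increasing concentrations, with the compound added from DMSO to a final 0.5%. Viability was read by a modified acid phosphatase assay, and IC50 was fitted by a 4-parameter logistic model.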

[15] = tested on: A2780 ovarian cancer cell spheroids; assay: 3D spheroid cytotoxicity, acid phosphatase; format: cell-based, human; details: read-out: IC50 (μM)±SD A2780 spheroids; 3D spheroids, 72 h, APH assay
Outline: as §4

[16] = RF=IC50 resistant cells/IC50 sensitive cells

Structure (SMILES)	IC50 (A375 melanoma cells)	IC50 [1]	IC50 [2]	IC50 [3]	IC50 [5]	IC50 [6]	IC50 [8]	further results
CC(=O)OC[C@H]1O[C@@H]([S-])[C@H](OC(C)=O)[C@@H](OC(C)=O)[C@@H]1OC(C)=O.CCP(CC)CC.[Au+] [Auranofin, 2,3,4,6‐tetra‐o‐acetyl‐ L‐thio‐β‐D‐glyco‐pyranosato ‐S‐(triethyl‐phosphine) gold(I)]	2.3 ± 1 µM	0.9 ± 0.3 µM	1 ± 0.2 µM	1 ± 0.4 µM	2 ± 0.8 µM	0.1 ± 0.02 µM	1.6 ± 0.3 µM	apoptosis, cellular morphological changes (Hoechst 33258) (H157 cells [4]): brightly stained nuclei and morphological features typical of cells undergoing apoptosis; mitochondrial morphology (TEM) (H157 cells [7]): dramatic swelling of the mitochondria
O=C(O)C(=O)O.[NH-][C@@H]1CCCC[C@H]1[NH-].[Pt+2] [oxaliplatin]	–	–	–	–	–	–	–	resistance of LoVo OXP cells vs parental cells [9]: about 13 fold; RF (LoVo‐OXP/LoVo) [10, 16]: ND 13.0; IC50 ([10]; read-out: IC50 (μM)±SD LoVo‐OXP, 72 h, MTT test): 14.3 µM; IC50 (LoVo colon cancer cells; MTT test): 1.1 ± 0.6 µM
COc1cccc2c1C(=O)c1c(O)c3c(c(O)c1C2=O)C[C@@](O)(C(=O)CO)C[C@@H]3O[C@H]1C[C@H](N)[C@H](O)[C@H](C)O1 [Doxorubicin]	–	–	–	–	–	–	–	IC50 ([11]; Homo sapiens, A2780 ADR, 72 h, read-out: IC50 (μM)±SD A2780 ADR): 0.16 ± 0.03 µM; RF (A2780 ADR/A2780) [11, 16]: 16.0 –; IC50 ([12]; Homo sapiens, LoVo, 72 h, read-out: IC50 (μM)±SD LoVo MDR): 19.2 ± 2.3 µM; RF (LoVo MDR/LoVo) [12, 16]: 17.5 –; IC50 [13]: 0.01 ± 0.001 µM; IC50 (LoVo colon cancer cells; Homo sapiens, LoVo): 1.1 ± 0.2 µM
N.N.[Cl][Pt][Cl] [Cisplatin]	3.1 ± 0.4 µM	8.8 ± 1 µM	2.2 ± 1.3 µM	12.1 ± 2.9 µM	1.4 ± 0.3 µM	11.3 ± 1.5 µM	5.9 ± 1.1 µM	IC50 [14]: 52.5 ± 1.3 µM; IC50 [15]: 74.2 ± 8.9 µM
